# Experimental data: ChEMBL document CHEMBL4346727, “Synthesis and pharmacological evaluation of novel N-Mannich bases derived from 5,5-diphenyl and 5,5-di(propan-2-yl)imidazolidine-2,4-dione core” (Bioorg Med Chem Lett, 2019)
# The source made the active and inactive calls. Unless noted, the calls are words filed in the database; no cut-off is given here.
# What was measured:
# [1] = Neurotoxicity in CD1 mouse at 300 mg/kg, ip and measured after 4 hrs hrs by rotarod test; type: toxicity, organism-based; details: in vivo
# Summary of the method: (§1)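 Mice dosed intraperitoneally at 30, 100 and 300 mg/kg, then tested on the rotarod at 0.5 h and 4 h. The value recorded is the minimum dose at which neurotoxicity appeared. A dash means no neurotoxicity at the top dose of 300 mg/kg.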
# [2] = test system: Mus musculus; test: Anticonvulsant activity in CD1 mouse assessed as protection against subcutaneous pentylenetetrazole-induced seizures at 300 mg/kg, ip and measured after 0.5 hrs; type: functional, organism-based
# Summary of the method: (§2)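 Mice were screened after intraperitoneal doses of 30, 100 and 300 mg/kg in the maximal electroshock and subcutaneous pentylenetetrazole tests, examined at 0.5 and 4 h. The value recorded is the minimum dose showing activity. No activity up to 300 mg/kg is scored as absent.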
# [3] = test system: Mus musculus; test: Anticonvulsant activity in CD1 mouse assessed as protection against subcutaneous pentylenetetrazole-induced seizures at 300 mg/kg, ip and measured after 4 hrs; type: functional, organism-based; summary of the method: as §2
# [4] = Neurotoxicity in ip dosed CD1 mouse and measured after 0.5 hrs by rotarod test; type: toxicity, organism-based; details: in vivo; summary of the method: as §1
# [5] = test system: Mus musculus; test: Anticonvulsant activity in CD1 mouse assessed as protection against 50 mA current-induced seizure at 300 mg/kg, ip and measured after 0.5 hrs by maximal electroshock seizure test; type: functional, organism-based; summary of the method: as §2
# [6] = test system: Mus musculus; test: Anticonvulsant activity in CD1 mouse assessed as protection against 50 mA current-induced seizure at 300 mg/kg, ip and measured after 4 hrs by maximal electroshock seizure test; type: functional, organism-based; summary of the method: as §2
# [7] = Neurotoxicity in ip dosed CD1 mouse and measured after 4 hrs by rotarod test; type: toxicity, organism-based; details: in vivo; summary of the method: as §1
# [8] = test system: Mus musculus; test: Anticonvulsant activity in ip dosed CD1 mouse assessed as protection against 50 mA current-induced seizure and measured after 4 hrs by maximal electroshock seizure test; type: functional; details: read-out: MED; summary of the method: as §2
# [9] = Neurotoxicity in CD1 mouse at 100 mg/kg, ip measured after 15 mins by rotarod test; details: in vivo, 0.25 h
# [10] = test system: Rattus norvegicus; test: Anticonvulsant activity in Sprague-Dawley rat assessed as protection against 150 mA current-induced seizure at 30 mg/kg, po measured after 2 hrs by maximal electroshock seizure test; type: functional, organism-based
# Summary of the method: (§3)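 Rats received 30 mg/kg orally and were given maximal electroshock at 0.25, 0.5, 1, 2, 4 and 6 h. Read-out is the number of rats protected out of four.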
# [11] = test system: Mus musculus; test: Anticonvulsant activity in CD1 mouse assessed as protection against 32 mA current-induced seizure at 100 mg/kg, ip measured after 30 mins by 6 Hz psychomotor seizure test
# [12] = Neurotoxicity in CD1 mouse at 300 mg/kg, ip and measured after 0.5 hrs by rotarod test; type: toxicity, organism-based; details: in vivo; summary of the method: as §1
# [13] = test system: Mus musculus; test: Anticonvulsant activity in ip dosed CD1 mouse assessed as protection against 50 mA current-induced seizure and measured after 0.5 hrs by maximal electroshock seizure test; type: functional; details: read-out: MED; summary of the method: as §2
# [14] = Neurotoxicity in CD1 mouse at 100 mg/kg, ip measured after 30 mins by rotarod test; details: in vivo, 0.5 h
# [15] = Neurotoxicity in CD1 mouse at 100 mg/kg, ip measured after 1 hr by rotarod test; details: in vivo
# [16] = test system: Rattus norvegicus; test: Anticonvulsant activity in Sprague-Dawley rat assessed as protection against 150 mA current-induced seizure at 30 mg/kg, po measured after 4 hrs by maximal electroshock seizure test; type: functional, organism-based; summary of the method: as §3
# [17] = test system: Mus musculus; test: Anticonvulsant activity in CD1 mouse assessed as protection against 32 mA current-induced seizure at 100 mg/kg, ip measured after 2 hrs by 6 Hz psychomotor seizure test
# [18] = Neurotoxicity in Sprague-Dawley rat at 30 mg/kg, po measured after 2 hr by rotarod test; type: toxicity, organism-based; details: in vivo
# Summary of the method: (§4)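 Rats given one oral dose of 30 mg/kg and tested on the rotarod at 0.25, 0.5, 1, 2, 4 and 6 h.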
# [19] = test system: Mus musculus; test: Anticonvulsant activity in CD1 mouse assessed as protection against 32 mA current-induced seizure at 100 mg/kg, ip measured after 15 mins by 6 Hz psychomotor seizure test
# [20] = Neurotoxicity in Sprague-Dawley rat at 30 mg/kg, po measured after 30 mins by rotarod test; type: toxicity, organism-based; details: in vivo, 0.5 h; summary of the method: as §4
# [21] = Neurotoxicity in CD1 mouse at 100 mg/kg, ip measured after 2 hrs by rotarod test; details: in vivo
# [22] = test system: Rattus norvegicus; test: Anticonvulsant activity in Sprague-Dawley rat assessed as protection against 150 mA current-induced seizure at 30 mg/kg, po measured after 15 mins by maximal electroshock seizure test; type: functional, organism-based; summary of the method: as §3
# [23] = Neurotoxicity in Sprague-Dawley rat at 30 mg/kg, po measured after 15 mins by rotarod test; type: toxicity, organism-based; details: in vivo, 0.25 h; summary of the method: as §4
# [24] = test system: Rattus norvegicus; test: Anticonvulsant activity in Sprague-Dawley rat assessed as protection against 150 mA current-induced seizure at 30 mg/kg, po measured after 1 hr by maximal electroshock seizure test; type: functional, organism-based; summary of the method: as §3
# [25] = Neurotoxicity in CD1 mouse at 100 mg/kg, ip measured after 4 hrs by rotarod test; details: in vivo
# [26] = Neurotoxicity in Sprague-Dawley rat at 30 mg/kg, po measured after 1 hr by rotarod test; type: toxicity, organism-based; details: in vivo; summary of the method: as §4
# [27] = Neurotoxicity in Sprague-Dawley rat at 30 mg/kg, po measured after 4 hr by rotarod test; type: toxicity, organism-based; details: in vivo; summary of the method: as §4
# [28] = test system: Rattus norvegicus; test: Anticonvulsant activity in Sprague-Dawley rat assessed as protection against 150 mA current-induced seizure at 30 mg/kg, po measured after 30 mins by maximal electroshock seizure test; type: functional, organism-based; summary of the method: as §3
# [29] = test system: Mus musculus; test: Anticonvulsant activity in ip dosed CD1 mouse assessed as protection against subcutaneous pentylenetetrazole-induced seizures and measured after 4 hrs; type: functional; details: CD1, 4 h, read-out: MED; summary of the method: as §2
SMILES,Activity [1],MED [2],Activity [3],minimal neurotoxic dose [4] [mg/kg],Activity [5],minimal effective dose [8] [mg/kg],Activity [12],minimal effective dose [13] [mg/kg],Activity [18],Activity [20],Activity [22],Activity [23],Activity [24],Activity [26],Activity [27],also measured
CC(C)C1(C(C)C)NC(=O)N(CN2CCN(Cc3ccccc3)CC2)C1=O,Non-Toxic,inactive,inactive,300,inactive,,,,,,,,,,,Activity [6]: inactive
CC(C)C1(C(C)C)NC(=O)N(CN2CCN(c3ccc(F)cc3)CC2)C1=O,,inactive,inactive,300,inactive,100,,,,,,,,,,MTC [7]: 300 mg/kg
O=C1NC(c2ccccc2)(c2ccccc2)C(=O)N1CN1CCN(c2cccc(C(F)(F)F)c2)CC1,Non-Toxic,inactive,inactive,,,100,Non-Toxic,300,Non-Toxic,Non-Toxic,inactive,Non-Toxic,Active,Non-Toxic,Non-Toxic,Activity [9]: Non-Toxic; Activity [10]: Active; Activity [11]: inactive; Activity [14]: Non-Toxic; Activity [15]: Non-Toxic; Activity [16]: Active; Activity [17]: Active; Activity [19]: inactive; Activity [21]: Non-Toxic; Activity [25]: Non-Toxic
O=C1NC(c2ccccc2)(c2ccccc2)C(=O)N1CN1CCN(c2ccc(F)cc2)CC1,Non-Toxic,inactive,inactive,,inactive,100,Non-Toxic,,Non-Toxic,Non-Toxic,inactive,Non-Toxic,inactive,Non-Toxic,Non-Toxic,Activity [10]: inactive
CC(C)C1(C(C)C)NC(=O)N(CN2CCN(c3cccc(C(F)(F)F)c3)CC2)C1=O,Non-Toxic,inactive,inactive,,inactive,100,Non-Toxic,,Non-Toxic,Non-Toxic,inactive,Non-Toxic,,Non-Toxic,Non-Toxic,Activity [9]: Non-Toxic; Activity [14]: Non-Toxic; Activity [15]: Non-Toxic; Activity [19]: inactive; Activity [21]: Non-Toxic; Activity [25]: Non-Toxic
O=C1NC(c2ccccc2)(c2ccccc2)C(=O)N1CN1CCN(c2ccccc2)CC1,Non-Toxic,inactive,inactive,,,100,Non-Toxic,300,Non-Toxic,Non-Toxic,,Non-Toxic,,Non-Toxic,Non-Toxic,
O=C1NC(c2ccccc2)(c2ccccc2)C(=O)N1CN1CCN(Cc2ccccc2)CC1,Non-Toxic,inactive,inactive,,,100,Non-Toxic,300,Non-Toxic,Non-Toxic,,Non-Toxic,inactive,Non-Toxic,Non-Toxic,Activity [10]: inactive
O=C1NC(c2ccccc2)(c2ccccc2)C(=O)N1CN1CCN(c2cccc(Cl)c2)CC1,Non-Toxic,inactive,inactive,,inactive,100,Non-Toxic,,Non-Toxic,Non-Toxic,,Non-Toxic,,Non-Toxic,Non-Toxic,Activity [28]: inactive
CC(C)C1(C(C)C)NC(=O)N(CN2CCN(C)CC2)C1=O,Non-Toxic,inactive,inactive,300,,,,300,,,,,,,,Activity [6]: inactive
CC(C)C1(C(C)C)NC(=O)N(CN2CCN(c3ccccc3F)CC2)C1=O,,inactive,,300,,100,,100,,,,,,,,MTC [7]: 300 mg/kg; minimal effective dose [29]: 100 mg/kg
O=C1NC(c2ccccc2)(c2ccccc2)C(=O)N1CN1CCN(c2ccccc2F)CC1,Non-Toxic,inactive,inactive,,inactive,30,Non-Toxic,,Non-Toxic,Non-Toxic,inactive,Non-Toxic,,Non-Toxic,Non-Toxic,Activity [9]: Non-Toxic; Activity [14]: Non-Toxic; Activity [15]: Non-Toxic; Activity [17]: Active; Activity [21]: Non-Toxic; Activity [25]: Non-Toxic
CC(C)C1(C(C)C)NC(=O)N(CN2CCN(c3cccc(Cl)c3)CC2)C1=O,Non-Toxic,inactive,inactive,,,100,Non-Toxic,100,Non-Toxic,Non-Toxic,inactive,Non-Toxic,inactive,Non-Toxic,Non-Toxic,Activity [28]: inactive
